In PMC8500941 (Molecular cell, 2021):
Entries after “also recorded” stand apart in the source; their conditions may differ.

Key:
DnaK [1] = settings: from biochemical assays of this paper
W102 of DnaK = assay: Tryptophan fluorescence assay; type: biochemical, Escherichia coli; settings: for W102 fluorescence of D148 mutants (in words): ATP and ADP, compared with wild-type levels; for wavelength of maximal W102 fluorescence: 1 μM DnaK, buffer A pH 7.5, ~25°C, excitation 290 nm
How it was run: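 Protein: full-length DnaK with C-terminal His6, expressed in BB205 and purified by HisTrap then HiTrap Q. Protein (1 μM final) preincubated 2 min with 2 mM ATP or ADP in buffer A (25 mM Hepes-KOH pH 7.5, 100 mM KCl, 10 mM Mg(OAc)2). Emission 300–400 nm recorded at ~25°C. Spectra normalised to ADP peak = 1.0. ATP-versus-ADP peak-wavelength shift compared.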

[2] = test system: dnaK deletion strain BB205 E. coli cells; assay: Cell viability tests; type: cell-based, Escherichia coli; settings: growth on LB agar at elevated temperature (37°C to 40°C), 20 μM IPTG
How it was run: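 DnaK-dependence test: pBB46 plasmids (ampR) carrying mutant dnaK transformed into BB205 (camR kanR). Fresh overnight culture from each fresh transformation, serially diluted, spotted on LB with 50 μg/ml ampicillin, 25 μg/ml kanamycin, 25 μg/ml chloramphenicol, 20 μM IPTG. Grown overnight at 37°C to 40°C, with control plates at 30°C. Viability scored from growth.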

DnaK [3] = settings: for ATP hydrolysis (in words): intrinsic / low peptide concentration, compared with WT; for kcat (ATP hydrolysis): single-turnover, constitutively stimulated state (k′ = kcat); for rate of ATP hydrolysis, basal: buffer A pH 7.5, single-turnover
[4] = test system: yeast Ssa1 and E. coli DnaK; settings: heat shock; ref Liu & Hendrickson, 2007; cited from earlier work
DnaK [5] = settings: from d with KD^0S 1.73 μM; 20°C

## D148I
DnaK [1]
  allosteric state phenotype (in words): exclusive stabilization of the restraining R-state alternative
W102 of DnaK
  W102 fluorescence of D148 mutants (in words): quenched and blue-shifted to beyond wild-type levels
[2]
  chaperone activity / cell viability (in words): destroy chaperone activity

## D148V
W102 of DnaK
  W102 fluorescence of D148 mutants (in words): quenched and blue-shifted to beyond wild-type levels

## I160D
DnaK [3]
  ATP hydrolysis (in words): constitutively high ATPase activities
[4]
  phenotype of mutants (in words): profoundly defective

## I483D
DnaK [3]; 20°C
  kcat (ATP hydrolysis): 0.00452 ± 0.000183 s⁻¹
DnaK [3]
  ATP hydrolysis (in words): constitutively high ATPase activities
[4]
  phenotype of mutants (in words): profoundly defective
[2]
  chaperone activity / cell viability (in words): negligible chaperone activity; also recorded: destroy chaperone activity
DnaK [5]
  KeqS = [R] / [S]: 0

## N170D
DnaK [3]; basal, 20°C
  rate of ATP hydrolysis, basal: 0.37 min⁻¹
DnaK [3]; basal, 20°C, versus WT
  enhancement of basal ATP hydrolysis over WT: 31 fold
[4]
  phenotype of mutants (in words): profoundly defective

## V389D
[4]
  phenotype of mutants (in words): profoundly defective

## WT DnaK: full-length wild-type E. coli Hsp70 DnaK
DnaK [3]; basal, 20°C
  rate of ATP hydrolysis, basal: 0.012 min⁻¹
W102 of DnaK; 2 mM ADP
  wavelength of maximal W102 fluorescence: 342 nm
W102 of DnaK; 2 mM ATP
  wavelength of maximal W102 fluorescence: 335 nm
W102 of DnaK; ATP as compared with ADP
  W102 fluorescence change (in words): quenched and blue shifted

## WT∷NR: DnaK (residues 1–609) fused through a flexible linker to the NRLLLTG heptapeptide
DnaK [3]; 20°C
  kcat (ATP hydrolysis): 0.00455 ± 0.00013 s⁻¹
DnaK [5]
  KeqS = [R] / [S]: 0
